Assay results: ChEMBL document CHEMBL1148965, “Cytotoxic and other metabolites of Aspergillus inhabiting the rhizosphere of Sonoran desert plants” (J Nat Prod, 2004)
Calls of active or inactive are those of the source. The rule behind the calls is not given here.

How the values were obtained:
NCI-H460 [1] = experiment: Cytotoxicity against human NCI-H460 cells at 10 ug/mL by MTT assay; type: functional, cell-based
MIA PaCa-2 [2] = experiment: Cytotoxicity against human MIAPaCa2 cells at 10 ug/mL by MTT assay; type: functional, cell-based
MCF7 [3] = experiment: Cytotoxicity against human MCF7 cells at 10 ug/mL by MTT assay; type: functional, cell-based
[4] = Cytotoxicity against human WI38 cells at 10 ug/mL by MTT assay; type: cell-based; conditions: wi-38
SF-268 [5] = experiment: Cytotoxicity against human SF268 cells at 10 ug/mL by MTT assay; type: functional, cell-based
MIA PaCa-2 [6] = experiment: Cytotoxicity against human MIAPaCa2 cells by MTT assay; type: functional, cell-based
Procedure, shortened: (§1)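 Cells were exposed to DMSO-dissolved samples for 72 h in RPMI-1640 with 10% fetal bovine serum. Viability was read by tetrazolium (MTT) colorimetry. IC50 was taken as the concentration giving 50% inhibition of cell proliferation/survival. WI-38 are normal human primary fibroblasts.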

MCF7 [7] = experiment: Cytotoxicity against human MCF7 cells by MTT assay; type: functional, cell-based; procedure, shortened: as §1
SF-268 [8] = experiment: Cytotoxicity against human SF268 cells by MTT assay; type: functional, cell-based; procedure, shortened: as §1
NCI-H460 [9] = experiment: Cytotoxicity against human NCI-H460 cells by MTT assay; type: functional, cell-based; procedure, shortened: as §1
[10] = Cytotoxicity against human WI38 cells by MTT assay; type: cell-based; conditions: WI-38; procedure, shortened: as §1

SMILES | Activity (NCI-H460 [1]) | Activity (MIA PaCa-2 [2]) | Activity (MCF7 [3]) | Activity [4] | Activity (SF-268 [5]) | IC50 (MIA PaCa-2 [6]) | IC50 (MCF7 [7]) | IC50 (SF-268 [8]) | IC50 (NCI-H460 [9]) | IC50 [10]
COC1=CC(=O)OC1(O)C(C)C (stereo not given) | inactive | inactive | inactive | Non-toxic | inactive | – | – | – | – | –
C[C@H]1CCC/C=C/C(=O)c2c(O)cc(O)cc2CC(=O)O1 [DEHYDROCURVULARIN] | – | – | – | – | – | 1.9 µM | 1.3 µM | 2.5 µM | 1.1 µM | 3.6 µM
C=C(C)C1(O)OC(=O)C=C1OC (stereo not given) [PENICILLIC ACID] | – | – | – | – | – | 8 µM | 12.8 µM | 20 µM | 5.8 µM | 57.5 µM
COC1CCC[C@H](C)OC(=O)Cc2cc(O)cc(O)c2C(=O)C1 (stereo not given in full) | – | – | – | – | – | 1.2 µM | 0.6 µM | 0.9 µM | 0.9 µM | 1.7 µM
C=CC(C)(C)c1[nH]c2ccccc2c1C1=C(O)C(=O)C(c2c[nH]c3ccccc23)=C(CC=C(C)C)C1=O [TERREQUINONE A] | – | – | – | – | – | 5.4 µM | 6.8 µM | 13.9 µM | 5.6 µM | –
C[C@H]1CCCC(O)CC(=O)c2c(O)cc(O)cc2CC(=O)O1 (stereo not given in full) | – | – | – | – | – | 3.3 µM | 2 µM | 4.1 µM | 2.1 µM | 11.6 µM
CC/C=C/C=C/[C@]1(C)OC(CC(C)O)=CC1=O (stereo not given in full) [TERREFURANONE] | inactive | inactive | inactive | Non-toxic | inactive | – | – | – | – | –
C=CC(C)(C)[C@]12CC3C(=O)Nc4ccccc4C(=O)N3[C@H]1N(C(C)=O)c1ccccc12 (stereo not given in full) | inactive | inactive | inactive | Non-toxic | inactive | – | – | – | – | –
COc1cccc2c1C(=O)c1c(O)c3c(c(O)c1C2=O)C[C@@](O)(C(=O)CO)C[C@@H]3O[C@H]1C[C@H](N)[C@H](O)[C@H](C)O1 [DOXORUBICIN] | – | – | – | – | – | – | – | – | 0.01 µM | 0.3 µM
C/C=C/C1=CC(=O)[C@](C)(/C=C/C=C/CC)O1 | – | – | – | – | – | 6.3 µM | 11.7 µM | 6.8 µM | 5.5 µM | –
COCC(C)C1(O)OC(=O)C=C1OC (stereo not given) | inactive | inactive | inactive | Non-toxic | inactive | – | – | – | – | –
COC1=CC(=O)C[C@](C)(O)[C@H]1O (relative stereo) | inactive | inactive | inactive | Non-toxic | inactive | – | – | – | – | –
